A short description of assay [1]: (§1) Inhibition of NADPH oxidase in human HUVEC assessed as inhibition of superoxide anion generation by cytochrome-C reduction assay. The method, boiled down: (§2)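 HUVEC (10^5 cells/mL) in phenol red-free DMEM, 10 min at 37°C. LDL (100 μg/mL) activates oxidase. Compound 0–1000 μM with NADPH 100 μM and cytochrome c 250 μM, ±SOD 200 μg/mL, 30 min at room temperature. A550 read. Superoxide taken from the SOD-inhibitable difference using ε 18.7 cm−1mM−1; triplicate.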

The species named for assay [2] is Homo sapiens. The description is as §1. The method, boiled down: as §2
For assay [3], the species on record is Homo sapiens. In words: Inhibition of NADPH oxidase in human HUVEC assessed as inhibition of superoxide anion generation by DHE staining confocal microscopy. In a few lines: (§3)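 HUVEC in phenol red-free DMEM exposed to compound 0–1 mM for 2 h, washed twice in PBS, resuspended in fresh DMEM. NADPH oxidase activated with PMA (1 μM) for 30 min, then DHE (3 μM) for 30 min, then NADPH (100 μM); kept in dark. Oxyethidium red fluorescence imaged by confocal microscopy, qualitative.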

Assay [4] can be described thus: Inhibition of p47phox/p22phox interaction by ELISA. Background: An ELISA detects its analyte on a solid surface through an enzyme-linked reagent.
Assay [5] is filed under the species Homo sapiens. In words: Inhibition of NADPH oxidase in human HUVEC assessed as inhibition of superoxide anion generation up to 1 mM by DHE staining confocal microscopy. In a few lines:
as §3

Calls of active or inactive are those of the source. No cut-off for these calls is given here.

Broadly, the IC50 is the concentration needed to halve the response being measured. As to `COC1=CC(C(C)=O)=C/C(=C2\C(=O)C(OC)=C(c3cc(C(C)=O)cc(OC)c3O)C(C(C)=O)=C2O)C1=O`, the IC50 in assay [1] turned out to be 0.03 µM; in assay [4], 1.6 µM. Moreover, the figures for the logIC50 (in the assay listed under Homo sapiens [2]; in assay [4]) were -1.51 and 0.2, respectively. Further, the result in the assay filed under Homo sapiens [3] was Active.
With `COc1cc(C(C)=O)ccc1O` [APOCYNIN], the IC50 in assay [1] worked out at 1090 µM; in assay [4], 61000 µM. For the same molecule, the logIC50 in the assay filed under Homo sapiens [2] amounted to 3.04; in assay [4] it was 4.78. Moreover, in the assay filed under Homo sapiens [5], the outcome was inactive.
